Assay results reported in paper PMC9051925 (RSC Advances, 2020).

Columns and labels:
[1] = test system: L02 cells; assay: MTT assay for H2O2-treated L02 cells; assay type: cell-based; conditions: Homo sapiens, L02, read-out: L02 cell viability after H2O2
Outline: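 Cells were grown in RPMI-1640 with 10% FBS at 37 °C, 5% CO2. PC12 cells were seeded at 5 × 10^5 cells per mL and incubated 16 h; L02 cells at 1 × 10^5 cells per mL, 24 h. Test compound (final 10 μM, from 20 mM DMSO stock) or DMSO was added for 0.5 h. Then 10 μL H2O2 (1 mM in medium) or medium was added for 2 h, followed by MTT for 4 h.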

[2] = DPPH˙ radical scavenging assay; conditions: read-out: DPPH˙ scavenging activity (EC50); 37 °C 30 min, OD 540 nm; mean ± SD
Outline: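 Assay mixtures were 50 μL DPPH˙ working solution in ethanol plus 50 μL test compound in DMSO (sample solutions 0.02–20 mM). Ethanol replaced DPPH˙ in sample-control and blank wells. Mixtures were incubated at 37 °C for 30 min and read at OD 540 nm, in triplicate. Scavenging rate was calculated by formula. EC50 was derived by nonlinear regression from three independent experiments.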

In the case of O=C(O)c1cc(O)c(O)c(O)c1 [GA, gallic acid], the viability at 10 µM [1] is reported as 37.8% and the EC50 [2] is reported as 50 ± 10 µM.

In the case of O=C1O[C@H]([C@@H](O)CO)C(O)=C1O [VC, vitamin C], the EC50 [2] is reported as 230 ± 90 µM.
